Measured values published in ChEMBL document CHEMBL1121744, “Synthesis and antihypertensive activity of a series of 8-substituted 1-oxa-3,8-diazaspiro[4.5]decan-2-ones” (J Med Chem, 1981).
Where “and” joins values, the source holds several entries; their conditions need not be identical. Identical values can stand only once.

Experiments:
[1] = test system: Rattus norvegicus; test: Antihypertensive activity as percentage fall in systolic blood pressure in spontaneously hypertensive rats after a period of 1 hr for a dose of 50 mg/kg; type: functional, Artery
How it was run: (§1)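 Male Okamoto-Aoki SHR, trained, in groups of four matched for mean systolic pressure; one group per run received water vehicle. Oral dosing in water (0.1 mL per 10 g) on two consecutive mornings. After the day-2 dose, rats were restrained at 30.0 ± 1.0 °C. Systolic pressure was read by tail cuff (inflated to 300 mmHg, first pulse) at 1–4 h. % fall is versus the untreated control group, by 1-tail t test (p ≤ 0.05).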

[2] = test system: Rattus norvegicus; test: Antihypertensive activity as percentage fall in systolic blood pressure in spontaneously hypertensive rats after a period of 4 hr for a dose of 50 mg/kg; type: functional, organism-based; design: dose 50 mg/kg; conditions: Artery; how it was run: as §1
[3] = test system: Rattus norvegicus; test: Percentage fall in systolic blood pressure in spontaneously hypertensive rats after 2 hr following 50 mg/kg p.o.; type: functional, Artery; conditions: route oral; how it was run: as §1
[4] = (§2) Distribution coefficient between 1-Octanol and phosphate buffer at pH7.4; type: physicochemical; conditions: 1-octanol/phosphate buffer, pH 7.4
How it was run: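 Octanol/buffer distribution measured at pH 7.4 in phosphate with sodium chloride. Either HPLC (0.004 M) or shake flask.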

[5] = test system: Rattus norvegicus; test: Antihypertensive activity as percentage fall in systolic blood pressure in spontaneously hypertensive rats after a period of 3 h for a dose of 50 mg/kg; type: functional, organism-based; design: dose 50 mg/kg; conditions: Artery; how it was run: as §1
[6] = test system: Rattus norvegicus; test: Percentage fall in systolic blood pressure in spontaneously hypertensive rats after 3 h following 50 mg/kg p.o.; type: functional, Artery; conditions: route oral; how it was run: as §1
[7] = test system: Rattus norvegicus; test: Antihypertensive activity as percentage fall in systolic blood pressure in spontaneously hypertensive rats after a period of 2 hr for a dose of 50 mg/kg; type: functional, organism-based; design: dose 50 mg/kg; conditions: Artery; how it was run: as §1
[8] = test system: Rattus norvegicus; test: Antihypertensive activity as percentage fall in systolic blood pressure in spontaneously hypertensive rats after a period of 1 hr for a dose of 50 mg/kg po; type: functional, organism-based; design: dose 50 mg/kg; conditions: Artery; how it was run: as §1
[9] = as §2; type: physicochemical; conditions: 1-octanol/phosphate buffer, pH 7.4; remark: listed apart in the source
[10] = test system: Rattus norvegicus; test: The antihypertensive activity as percentage fall in systolic blood pressure in spontaneously hypertensive rats after a period of 3 hr for a dose of 50 mg/kg po
[11] = test system: Rattus norvegicus; test: The antihypertensive activity as percentage fall in systolic blood pressure in spontaneously hypertensive rats after a period of 4 hr for a dose of 50 mg/kg po
[12] = test system: Rattus norvegicus; test: The antihypertensive activity as percentage fall in systolic blood pressure in spontaneously hypertensive rats after a period of 2 hr for a dose of 50 mg/kg po
[13] = test system: Rattus norvegicus; test: The antihypertensive activity as percentage fall in systolic blood pressure in spontaneously hypertensive rats after a period of 1 hr for a dose of 50 mg/kg po

Row | SMILES | Decrease in blood pressure [1] | Decrease in blood pressure [2] | logD [4] | Decrease in blood pressure [5] | Decrease in blood pressure [7] | Decrease in blood pressure [8] | also measured
1 | CCC1CN(CCc2c[nH]c3ccccc23)CCC12CNC(=O)O2 (stereo not given) | 16% | Not significant | 2.01 | Not significant |  |  | Decrease in blood pressure [3]: 19%
2 | CCCCC1NC(=O)OC12CCN(CCc1c[nH]c3ccccc13)CC2 (stereo not given) | 24% | Not significant |  |  |  |  | Decrease in blood pressure [6]: 15%; Decrease in blood pressure [3]: 14%
3 | CCCC1NC(=O)OC12CCN(CCc1c[nH]c3ccccc13)CC2 (stereo not given) | 36% | Not significant | 2.31 |  |  |  | Decrease in blood pressure [6]: 16%; Decrease in blood pressure [3]: 12%
4 | O=C1OC2(CCN(CC(O)C3COc4ccccc4O3)CC2)CN1c1ccccc1 (stereo not given) | 16% | Not significant |  | Not significant | Not significant |  | 
5 | CCCC1CN(CCc2c[nH]c3ccccc23)CCC12CNC(=O)O2 (stereo not given) | 21% | Not significant | 2.42 | Not significant | Not significant |  | 
6 | CC(C)CC1NC(=O)OC12CCN(CCc1c[nH]c3ccccc13)CC2 (stereo not given) | 27% | Not significant |  |  |  |  | Decrease in blood pressure [6]: 22%
7 | O=C1OC2(CCN(CC(O)C3COc4ccccc4O3)CC2)CN1CCc1ccccc1 (stereo not given) | 14% | Not significant | 2.79 | Not significant | Not significant |  | 
8 | O=C1NC(Cc2ccccc2)C2(CCN(CC(O)C3COc4ccccc4O3)CC2)O1 (stereo not given) |  | Not significant | 2.41 | Not significant | Not significant | Not significant | 
9 | COc1ccccc1OCC(O)CN1CCC2(CC1)CN(CCc1ccccc1)C(=O)O2 (stereo not given) |  | Not significant |  | Not significant | Not significant | Not significant | 
10 | O=C1NC(c2ccccc2)C2(CCN(CCc3c[nH]c4ccccc34)CC2)O1 (stereo not given) |  | Not significant | 2.61 | Not significant | Not significant | Not significant | 
11 | O=C1OC2(CCN(CCc3c[nH]c4ccccc34)CC2)CN1Cc1ccccc1 |  | Not significant | 2.91 | Not significant | Not significant | Not significant | 
12 | COc1ccccc1OCC(O)CN1CCC2(CC1)CN(Cc1ccccc1)C(=O)O2 (stereo not given) |  | Not significant |  | Not significant | Not significant | Not significant | logD [9]: 2.19
13 | CCCN1CC2(CCN(CC(O)COc3ccccc3OC)CC2)OC1=O (stereo not given) |  | Not significant |  | Not significant | Not significant | Not significant | 
14 | O=C1OC2(CCN(CC(O)C3COc4ccccc4O3)CC2)CN1Cc1ccccc1 (stereo not given) |  | Not significant |  | Not significant | Not significant | Not significant | 
15 | COc1ccccc1OC[C@H](O)CN1CCC2(CC1)CN(C)C(=O)O2 | 10% | Not significant |  | Not significant |  |  | Decrease in blood pressure [3]: 5%
16 | CC1NC(=O)OC12CCN(CCc1c[nH]c3ccccc13)CC2 (stereo not given) | 18% | Not significant | 1.43 | Not significant | Not significant |  | 

Row | SMILES | Decrease in blood pressure [1] | Decrease in blood pressure [2] | logD [4] | Decrease in blood pressure [5] | Decrease in blood pressure [7] | Decrease in blood pressure [8] | also measured
17 | COc1ccccc1OC[C@@H](O)CN1CCC2(CC1)CN(C)C(=O)O2 | 25% |  |  |  |  |  | Decrease in blood pressure [6]: 10%; Decrease in blood pressure ([3]; 50 mg/kg): 16% and 13%
18 | CC(C)C1NC(=O)OC12CCN(CCc1c[nH]c3ccccc13)CC2 (stereo not given) | 26% | Not significant |  | Not significant |  |  | Decrease in blood pressure [3]: 17%
19 | COc1ccccc1OCC(O)CN1CCC2(CC1)CNC(=O)O2 (stereo not given) |  | Not significant | 0.69 | Not significant | Not significant | Not significant | 
20 | CCCN1CC2(CCN(CCc3c[nH]c4ccccc34)CC2)OC1=O | 14% | Not significant | 2.36 | Not significant | Not significant |  | 
21 | CCCCN1CC2(CCN(CCc3c[nH]c4ccccc34)CC2)OC1=O |  | Not significant |  | Not significant | Not significant | Not significant | 
22 | CCCN1CC2(CCN(CC(O)C3COc4ccccc4O3)CC2)OC1=O (stereo not given) |  | Not significant |  | Not significant | Not significant | Not significant | 
23 | O=C1NC(c2ccccc2)C2(CCN(CC(O)C3COc4ccccc4O3)CC2)O1 (stereo not given) |  | Not significant | 2.41 | Not significant | Not significant | Not significant | 
24 | CCCCN1CC2(CCN(CC(O)COc3ccccc3OC)CC2)OC1=O (stereo not given) |  | Not significant |  | Not significant | Not significant | Not significant | 
25 | CCC1NC(=O)OC12CC[N+](C)(CCc1c[nH]c3ccccc13)CC2.[I-] (stereo not given) | 20% | Not significant |  | Not significant | Not significant |  | 
26 | CCCCN1CC2(CCN(CC(O)C3COc4ccccc4O3)CC2)OC1=O (stereo not given) |  | Not significant |  | Not significant | Not significant | Not significant | 
27 | CCN1CC2(CCN(CC(O)COc3ccccc3OC)CC2)OC1=O (stereo not given) | 11% | Not significant |  | Not significant | Not significant |  | 
28 | CCC1NC(=O)OC12CCN(CC(O)C1COc3ccccc3O1)CC2 (stereo not given) |  |  |  |  |  |  | Decrease in blood pressure [10]: 32%; Decrease in blood pressure [11]: 40%; Decrease in blood pressure [12]: 43%; Decrease in blood pressure [13]: 47%
29 | CCC1N(C)C(=O)OC12CCN(CCc1c[nH]c3ccccc13)CC2 (stereo not given) |  | Not significant | 2.14 | Not significant | Not significant | Not significant | 
30 | COCCN1CC2(CCN(CCc3c[nH]c4ccccc34)CC2)OC1=O | 21% | Not significant |  | Not significant | Not significant |  | 
31 | O=C1OC2(CCN(CCc3c[nH]c4ccccc34)CC2)CN1CCc1ccccc1 |  | Not significant | 2.95 | Not significant | Not significant | Not significant | 
32 | COc1ccccc1OCC(O)CN1CCC2(CC1)CN(C(C)C)C(=O)O2 (stereo not given) |  | Not significant |  | Not significant | Not significant | Not significant | 
